Results reported in PubChem BioAssay AID588686 (Southern Research Specialized Biocontainment Screening …, 2011).
Calls of active or inactive are those of the source.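 Rule for the calls: active = inhibition of 30% or more at any tested concentration; inactive = the rest.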

Target: M1-family alanyl aminopeptidase PfA-M1 [Plasmodium falciparum 3D7]
Test: inhibition of malaria M1 alanyl aminopeptidase – biochemical, QFRET, H-Leu-NHMec substrate, dose response (AID 588686)
Conditions: recombinant PfM1AAP, H-Leu-NHMec fluorogenic cleavage
Outline: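 times = enzyme reaction with compounds for 90 min, room temperature | assay system = recombinant PfM1AAP enzyme | amount = PfM1AAP enzyme at 5 µg/mL final | measure = percent inhibition per dose, IC50 from locked four-parameter fit | repeats = each concentration tested in triplicate | measured by = fluorescence at 370/460 nm | reagent = fluorogenic substrate H-Leu-NHMec at 0.1 mM final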

Row | IC50 | Compound
1 | 23.8 µM | CN(C)c1ccc(CNC(=O)C2CCN(S(=O)(=O)c3ccc(Br)s3)CC2)cc1
2 | 11.4 µM | O=C(NCc1ccc2c(c1)OCO2)C1CCN(S(=O)(=O)c2ccc(-c3cncc4ccccc34)s2)CC1
3 | 49.9 µM | CC(C)(C)c1ccc(-c2ccc(S(=O)(=O)N3CCC(C(=O)NCc4ccc5c(c4)OCO5)CC3)s2)cc1

Same assay, conditions: recombinant PfM1AAP, H-Leu-NHMec fluorogenic cleavage; at 100 µM (top of the series)

Row | Compound | inhibition
4 | COc1cccc(-c2ccc(S(=O)(=O)N3CCC(C(=O)NCc4ccc5c(c4)OCO5)CC3)s2)c1 | inactive
5 | CC(=O)Nc1cccc(-c2ccc(S(=O)(=O)N3CCC(C(=O)NCc4ccc5c(c4)OCO5)CC3)s2)c1 | inactive
6 | O=C(NCc1ccc2c(c1)OCO2)C1CCN(S(=O)(=O)c2ccc(-c3cccc(F)c3)s2)CC1 | inactive
7 | O=C(NCc1ccc2c(c1)OCO2)C1CCN(S(=O)(=O)c2ccc(-c3ccccc3)s2)CC1 | inactive
8 | CC[C@H](C)[C@H](NC(=O)c1ccc(C(C)(C)C)cc1)C(=O)NCc1ccc(C(F)(F)F)cc1 | inactive
9 | COc1ccc(-c2ccc(S(=O)(=O)N3CCC(C(=O)NCc4ccc5c(c4)OCO5)CC3)s2)cc1 | inactive

The next lines start with the values.

Row | inhibition | Compound
10 | inactive | CC[C@H](C)[C@H](NC(=O)c1ccc([N+](=O)[O-])cc1)C(=O)NCc1ccc(F)cc1
11 | inactive | CC[C@H](C)[C@H](NC(=O)c1ccc([N+](=O)[O-])cc1)C(=O)NCc1ccccc1
12 | inactive | CC[C@H](C)[C@H](NS(=O)(=O)c1ccc(Br)s1)C(=O)NCc1ccc(C(F)(F)F)cc1
13 | inactive | CC[C@H](C)[C@H](NS(=O)(=O)c1cccs1)C(=O)NCc1ccc(F)cc1
14 | inactive | CC[C@H](C)[C@H](NC(=O)c1ccc([N+](=O)[O-])cc1)C(=O)NCc1ccc(C(F)(F)F)cc1
15 | inactive | CC[C@H](C)[C@H](NS(=O)(=O)c1ccc(Br)s1)C(=O)O
16 | inactive | CC[C@H](C)[C@H](NS(=O)(=O)c1ccc(Br)s1)C(=O)NCc1ccc(F)cc1
